Calls of active or inactive are those of the source.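 How the source made its calls: active means compounds lowering caspase luminescence whose fitted AC50 is at most ten times their top valid dose; inconclusive means flat partial inhibition or a poor quality curve fit; inactive means the rest.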
Assay: suppressors of cytokine-driven caspase-3/7 activity, dose response, orthogonal assay for beta-cell apoptosis inhibitor project, INS-1E rat cells, dry powder, set 2 (AID 488936)
Conditions: INS-1E cytokine-induced caspase-3/7 luminescence, 48 h
How it was run: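 Assay system: rat INS-1E insulinoma cells. Also added: IFN-gamma, TNF-alpha and IL-1β cytokine cocktail. Timing: 48 h cytokine plus compound exposure, then 1 h reagent, room temperature. Technique: Caspase-Glo 3/7 luminescence. Read-out: Caspase-3/7 IC50 from dose-response. Control set: SAHA positive control.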

SMILES | activity change, negative = inhibition (at 26 µM (top of the series)) | activity change, negative = inhibition (at 23.5 µM (top of the series))
C[C@@H]1CN([C@@H](C)CO)C(=O)c2cccc(NC(=O)Nc3cccc4ccccc34)c2O[C@H]1CN(C)S(=O)(=O)c1ccccc1F | 21.8% (inactive) | 
C[C@@H]1CN([C@@H](C)CO)C(=O)c2cccc(NC(=O)Nc3cccc4ccccc34)c2O[C@H]1CN(C)S(=O)(=O)c1cn(C)cn1 | -1.53% (inactive) | 
COc1ccc(S(=O)(=O)N(C)C[C@@H]2Oc3c(NC(=O)C4CCOCC4)cccc3C(=O)N([C@@H](C)CO)C[C@H]2C)cc1 |  | -8.46% (inactive)
C[C@@H]1CN([C@H](C)CO)C(=O)c2cccc(NC(=O)Nc3ccccc3)c2O[C@H]1CN(C)S(=O)(=O)c1ccc(Cl)cc1 | -6.09% (inactive) | 
COc1ccc(S(=O)(=O)N(C)C[C@@H]2Oc3c(NC(=O)c4cccc5ccccc45)cccc3C(=O)N([C@@H](C)CO)C[C@H]2C)cc1 | -10.7% (inactive) | 
CNC[C@@H]1Oc2c(NC(=O)Nc3cccc4ccccc34)cccc2C(=O)N([C@@H](C)CO)C[C@H]1C | -6.33% (inactive) | 
COc1ccc(S(=O)(=O)N(C)C[C@@H]2Oc3c(NC(=O)c4ccc(-c5nccs5)cc4)cccc3C(=O)N([C@@H](C)CO)C[C@H]2C)cc1 | 6.99% (inactive) | 
C[C@@H]1CN([C@@H](C)CO)C(=O)c2cccc(NC(=O)Nc3cccc4ccccc34)c2O[C@H]1CN(C)S(=O)(=O)c1ccc2c(c1)OCO2 | -4.01% (inactive) | 
COc1ccc(S(=O)(=O)N(C)C[C@@H]2Oc3c(NC(=O)Nc4ccccc4)cccc3C(=O)N([C@H](C)CO)C[C@H]2C)cc1 | -7.43% (inactive) | 
C[C@@H]1CN([C@@H](C)CO)C(=O)c2cccc(NC(=O)Nc3cccc4ccccc34)c2O[C@H]1CN(C)S(=O)(=O)c1ccccc1 | 6.84% (inactive) | 
Cc1ccc(S(=O)(=O)N(C)C[C@@H]2Oc3c(NC(=O)Nc4ccc(F)cc4)cccc3C(=O)N([C@@H](C)CO)C[C@H]2C)cc1 | -11% (inactive) | 
C[C@@H]1CN([C@@H](C)CO)C(=O)c2cccc(NC(=O)Nc3cccc4ccccc34)c2O[C@H]1CN(C)S(=O)(=O)c1ccc2c(c1)OCCCO2 | 0.778% (inactive) | 
COc1ccc(S(=O)(=O)N(C)C[C@@H]2Oc3c(NC(=O)C4CCCCC4)cccc3C(=O)N([C@@H](C)CO)C[C@H]2C)cc1 | -7.12% (inactive) | 
COc1ccc(S(=O)(=O)N(C)C[C@@H]2Oc3c(NC(=O)Nc4cccc5ccccc45)cccc3C(=O)N([C@@H](C)CO)C[C@H]2C)cc1F | 5.84% (inactive) | 
C[C@@H]1CN([C@@H](C)CO)C(=O)c2cccc(NC(=O)Nc3cccc4ccccc34)c2O[C@H]1CN(C)C(=O)Nc1ccccc1 |  | 14.9% (inactive)
COc1ccc(S(=O)(=O)N(C)C[C@@H]2Oc3c(NC(=O)Nc4cccc5ccccc45)cccc3C(=O)N(C(C)C)C[C@H]2C)cc1 | -6.92% (inactive) | 
Cc1ccc(S(=O)(=O)N(C)C[C@@H]2Oc3c(NC(=O)Nc4cccc5ccccc45)cccc3C(=O)N([C@@H](C)CO)C[C@H]2C)cc1 | 11.5% (inactive) | 
COc1ccc(S(=O)(=O)N(C)C[C@@H]2Oc3c(NC(=O)c4cnccn4)cccc3C(=O)N([C@@H](C)CO)C[C@H]2C)cc1 | -2.35% (inactive) | 
Cc1ccc(S(=O)(=O)N(C)C[C@@H]2Oc3c(NC(=O)Nc4ccc(F)cc4)cccc3C(=O)N([C@H](C)CO)C[C@H]2C)cc1 | -5.96% (inactive) | 
COc1ccc(S(=O)(=O)N(C)C[C@@H]2Oc3c(NC(=O)C4CC4)cccc3C(=O)N([C@@H](C)CO)C[C@H]2C)cc1 |  | -6.93% (inactive)
COc1ccc(S(=O)(=O)N(C)C[C@@H]2Oc3c(NC(=O)Nc4cccc5ccccc45)cccc3C(=O)N([C@@H](C)CO)C[C@H]2C)cc1 | -10.2% (inactive) | 
Cc1ccc(S(=O)(=O)N(C)C[C@@H]2Oc3c(NC(=O)Nc4cccc5ccccc45)cccc3C(=O)N([C@H](C)CO)C[C@H]2C)cc1 |  | -12.7% (inactive)

— PubChem BioAssay AID488936 (Broad Institute, 2010)
